Source: ChEMBL document CHEMBL1125415, “Antihyperglycemic activity of novel substituted 3H-1,2,3,5-oxathiadiazole 2-oxides” (1992)

Experiments:
[1] = tested on: Mus musculus; assay: Antihyperglycemic activity in mice at a dose of 20 mg/kg; format: functional
Procedure, shortened: (§1)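 Diabetic db/db mice, after exclusion of the five most extreme baseline glucose values, randomized into groups of equal mean plasma glucose, 4-6 per group. Oral dosing in 2% Tween 80/saline on afternoons of days 1-3 (fed), and day 4 after 3 h fast. Plasma glucose at 2 and 4 h post-dose; mean expressed as % change from day-1 baseline versus vehicle; ANOVA with one-sided Dunnett's test.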

[2] = tested on: Mus musculus; assay: Antihyperglycemic activity in mice at a dose of 100 mg/kg; format: functional; procedure, shortened: as §1

Row | SMILES | Decrease [1] [%] | Decrease [2] [%]
1 | O=S1NC(Cc2cc3ccc(F)cc3o2)=NO1 (stereo not given) | <-15 | -18
2 | O=S1NC(Cc2cc3cc(F)ccc3s2)=NO1 (stereo not given) | <-15 | <15
3 | O=S1NC(Cc2coc3c(Cl)cc(Cl)cc23)=NO1 (stereo not given) | <-15 | -29
4 | O=S1NC(Cc2ccc3c(c2)CCCC3)=NO1 (stereo not given) | <-15 | <15
5 | CC(C)(C)c1ccc(CC2=NOS(=O)N2)cc1 (stereo not given) | <-15 | <15
6 | O=S1NC(CC2=C(Cl)c3ccccc3CC2)=NO1 (stereo not given) | -27 | 
7 | Cc1ccc2occ(CC3=NOS(=O)N3)c2c1 (stereo not given) | <-15 | -42
8 | O=S1NC(Cc2ccc3c(c2)CCC3)=NO1 (stereo not given) | <-15 | <15
9 | CC1(COc2ccc(CC3SC(=O)NC3=O)cc2)CCCCC1 (stereo not given) [CIGLITAZONE] | <-15 | -29
10 | O=S1NC(Cc2coc3cc(Cl)ccc23)=NO1 (stereo not given) | <-15 | -22
11 | O=S1NC(Cc2ccc3ccccc3c2)=NO1 (stereo not given) | -37 | -63
12 | O=S1NC(Cc2cc3cc(F)ccc3o2)=NO1 (stereo not given) | <-15 | -25
13 | O=S1NC(Cc2ccc(-c3ccccc3)cc2)=NO1 (stereo not given) | <-15 | <15
14 | O=S1NC(Cc2coc3ccc(Br)cc23)=NO1 (stereo not given) | <-15 | <15
15 | O=S1NC(Cc2cc3ccccc3s2)=NO1 (stereo not given) | <-15 | -42
16 | O=S1NC(Cc2coc3ccc(Cl)cc23)=NO1 (stereo not given) | <-15 | 
17 | O=S1NC(Cc2cc3cc(Cl)ccc3o2)=NO1 (stereo not given) | <-15 | -23

Row | SMILES | Decrease [1] [%] | Decrease [2] [%]
18 | O=S1NC(Cc2cc3cc(Cl)ccc3s2)=NO1 (stereo not given) | <-15 | -24
19 | O=S1NC(CC2=Cc3ccccc3CC2)=NO1 (stereo not given) | -23 | -53
20 | O=S1NC(Cc2ccc(OCc3ccccc3)cc2)=NO1 (stereo not given) |  | <-15
21 | O=S1NC(Cc2cc3cc(Br)ccc3s2)=NO1 (stereo not given) | -20 | -29
22 | O=S1NC(CC2CCc3ccccc32)=NO1 (stereo not given) | <-15 | <15
23 | O=S1NC(Cc2c[nH]c3ccc(Br)cc23)=NO1 (stereo not given) | -22 | -30
24 | O=S1NC(Cc2ccc(OCCc3ccccc3)cc2)=NO1 (stereo not given) | <-15 | -56
25 | O=S1NC(Cc2coc3ccccc23)=NO1 (stereo not given) | <-15 | -28
26 | O=S1NC(Cc2ccc(Br)cc2F)=NO1 (stereo not given) | -17 | -28
27 | O=S1NC(Cc2cc3ccccc3o2)=NO1 (stereo not given) | <-15 | <15
28 | O=S1NC(Cc2c[nH]c3ccccc23)=NO1 (stereo not given) | <-15 | -22
29 | O=S1NC(CC2CCc3ccccc3C2)=NO1 (stereo not given) | <-15 | -22
30 | O=S1NC(Cc2coc3c(Cl)cccc23)=NO1 (stereo not given) | -26 | -54
31 | O=S1NC(Cc2cccc(C(F)(F)F)c2)=NO1 (stereo not given) | <-15 | -34
32 | Cc1ccc(CC2=NOS(=O)N2)cc1C (stereo not given) | <-15 | <15
33 | O=S1NC(Cc2cccc(Cl)c2)=NO1 (stereo not given) | <-15 | -40
34 | O=S1NC(Cc2csc3ccccc23)=NO1 (stereo not given) | <-15 | -30
